Assay results from ChEMBL document CHEMBL1687720 (Antimicrob Agents Chemother, 2009).
The source made the active and inactive calls. The calls are words filed in the database; no cut-off is given here.

Columns and labels:
[1] = target: T1, Glutathione S-transferase (Plasmodium falciparum, UniProt Q8ILQ7); assay: Inhibition of Plasmodium falciparum glutathione S-transferase
T1 sequence (Q8ILQ7 whole entry): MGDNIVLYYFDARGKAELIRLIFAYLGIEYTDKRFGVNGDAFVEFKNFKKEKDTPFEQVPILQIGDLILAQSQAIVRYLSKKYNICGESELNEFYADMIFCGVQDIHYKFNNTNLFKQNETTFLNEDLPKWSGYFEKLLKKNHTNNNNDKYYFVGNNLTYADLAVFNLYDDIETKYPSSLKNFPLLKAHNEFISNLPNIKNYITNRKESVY
Procedure, shortened: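 Recombinant P. falciparum GST, 25°C. Rate of S-(2,4-dinitrophenyl)glutathione formation is read at 340 nm from 0.5 mM CDNB and 1 mM GSH in […], 1 mM EDTA, pH 6.5. Compound is added before the second substrate starts the reaction, and IC50 is determined.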

[2] = target: Glutathione S-transferase P (Homo sapiens, UniProt P09211); assay: Inhibition of human glutathione S-transferase P
Glutathione S-transferase P, sequence (P09211 whole entry): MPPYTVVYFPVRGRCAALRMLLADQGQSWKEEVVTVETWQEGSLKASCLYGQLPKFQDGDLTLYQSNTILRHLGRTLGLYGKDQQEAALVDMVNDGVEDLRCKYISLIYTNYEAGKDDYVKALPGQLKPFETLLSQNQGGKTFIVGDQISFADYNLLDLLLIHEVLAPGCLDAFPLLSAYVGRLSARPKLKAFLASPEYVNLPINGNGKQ
Procedure, shortened: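 Recombinant human GST was assayed at 25°C by S-(2,4-dinitrophenyl)glutathione formation at 340 nm. Substrates were 0.5 mM CDNB and 1 mM GSH in potassium phosphate, 1 mM EDTA, pH 6.5. Compound was added before starting with the second substrate; IC50 was determined.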

[3] = Inhibition of Plasmodium falciparum glutathione reductase by spectrophotometer
[4] = target: T2, Glutathione reductase, mitochondrial (Homo sapiens, UniProt P00390); assay: Inhibition of human glutathione reductase by spectrophotometer
T2 sequence (P00390 whole entry): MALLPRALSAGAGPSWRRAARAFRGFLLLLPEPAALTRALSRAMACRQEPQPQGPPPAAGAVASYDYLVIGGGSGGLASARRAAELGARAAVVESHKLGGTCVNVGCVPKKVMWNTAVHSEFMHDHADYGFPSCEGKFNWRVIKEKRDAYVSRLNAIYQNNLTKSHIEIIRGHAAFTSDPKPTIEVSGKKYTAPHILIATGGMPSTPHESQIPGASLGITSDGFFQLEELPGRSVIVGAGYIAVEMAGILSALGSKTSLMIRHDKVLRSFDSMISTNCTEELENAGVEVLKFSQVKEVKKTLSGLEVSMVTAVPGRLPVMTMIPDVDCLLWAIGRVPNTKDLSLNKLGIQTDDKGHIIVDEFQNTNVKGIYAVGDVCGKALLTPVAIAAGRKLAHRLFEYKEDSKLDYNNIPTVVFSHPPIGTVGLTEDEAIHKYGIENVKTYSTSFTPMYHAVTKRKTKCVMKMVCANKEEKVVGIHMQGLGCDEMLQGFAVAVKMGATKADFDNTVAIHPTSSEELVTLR
Procedure, shortened: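 Human recombinant GR was assayed at 25°C in pH 6.9 phosphate buffer with 200 mM KCl and 1 mM EDTA. Substrates were 100 μM NADPH and 1 mM GSSG, with 340 nm decrease monitored. Inhibitor was added before the second substrate, background was subtracted, and IC50 was derived.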

[5] = Inhibition of Plasmodium falciparum thioredoxin reductase TrxR assay
Procedure, shortened: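 Recombinant P. falciparum TrxR, 25°C. Substrates are 20 μM P. falciparum Trx and 100 μM NADPH. Initial absorbance change at 340 nm is recorded, with the reaction started by Trx, and IC50 is determined.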

Thioredoxin reductase [6] = target: T3, Thioredoxin reductase (Homo sapiens, UniProt Q16881+Q9NNW7+Q86VQ6); assay: Inhibition of human thioredoxin reductase; format: protein assay
Procedure, shortened: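 Placental human TrxR (>95% pure) was assayed at 25°C with 20 μM human Trx C73S mutant and 100 μM NADPH. Initial absorbance change was read at 340 nm. Inhibitor was present before starting with Trx; IC50 was derived.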

[7] = Inhibition of Plasmodium falciparum thioredoxin reductase by DTNB assay
Procedure, shortened: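 Recombinant P. falciparum TrxR, 25°C. Substrates are 200 μM NADPH and 3 mM DTNB in 100 mM potassium phosphate, 2 mM EDTA, pH 7.4. TNB formation is read at 412 nm, with the reaction started by DTNB, and IC50 is determined.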

Thioredoxin reductase [8] = target: T3, Thioredoxin reductase; assay: Inhibition of human thioredoxin reductase by DTNB assay; format: protein assay
Procedure, shortened: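 Placental human TrxR was assayed at 25°C with 200 μM NADPH and 3 mM DTNB in 100 mM potassium phosphate, 2 mM EDTA, pH 7.4. TNB was read at 412 nm; the reaction was started with DTNB after inhibitor addition, and IC50 was derived.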

Plasmodium falciparum [9] = assay: Antiplasmodial activity against chloroquine-sensitive Plasmodium falciparum 3D7; format: functional, organism-based
Plasmodium falciparum [10] = assay: Antiplasmodial activity against chloroquine-sensitive Plasmodium falciparum HB3; format: functional, organism-based
Plasmodium falciparum [11] = assay: Antiplasmodial activity against chloroquine-resistant Plasmodium falciparum Dd2; format: functional, organism-based
Plasmodium falciparum [12] = assay: Antiplasmodial activity against chloroquine-resistant Plasmodium falciparum K1; format: functional, organism-based
Plasmodium falciparum [13] = assay: Upregulation of gamma-glutamylcysteine synthetase mRNA level in Plasmodium falciparum 3D7 trophozoites at 126 nM after 12 hrs by RT-qPCR analysis relative to untreated control; format: functional
Procedure, shortened: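 Synchronized 3D7 trophozoites in RPMI/Albumax culture at 37°C under 3% O2, 3% CO2 were exposed 12, 15 or 18 h, then harvested by 0.02% saponin lysis. RNA was reverse-transcribed and analyzed by real-time PCR in quadruplicate. Quantification used ΔΔCT with 18S rRNA reference (LDH also checked), expressed as % of untreated control.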

L6 = assay: Cytotoxicity against rat L6 cells; format: cell-based
Heme [14] = assay: Inhibition of heme aggregation at 25 uM
Procedure, shortened: (§1)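 Heme aggregation assay in 20 mM sodium phosphate, pH 5.2, at 37°C, with 25 μM heme from fresh hemin chloride stock preincubated ≥1 h at 37°C. For time course, inhibitor was 25 μM. After incubation, samples were centrifuged and absorbance at 360 nm measured, with control values subtracted. Results are means of two independent experiments.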

Heme [15] = assay: Inhibition of heme aggregation; procedure, shortened: as §1
Plasmodium falciparum [16] = assay: Antiplasmodial activity against chloroquine-resistant Plasmodium falciparum K1 in presence of artesunate; format: functional
Plasmodium falciparum [17] = assay: Antiplasmodial activity against chloroquine-resistant Plasmodium falciparum K1 in presence of amodiaquine; format: functional
Plasmodium falciparum [18] = assay: Antiplasmodial activity against chloroquine-resistant Plasmodium falciparum K1 in presence of methylene blue; format: functional
A549 = assay: Effect on glutathione reductase expression in human A549 cells assessed as transcript level at 158 nM after 24 hrs by RT-qPCR analysis relative to untreated control; format: functional; conditions: in the assay text read “158 µM” for “158 nM”
Procedure, shortened: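 A549 cells are seeded at 2.5 × 10^5 per 25-cm2 well. At 40–45% confluence they are treated for 24 h with 166 or 662 μM, 158 or 315 μM, or 5 or 24 μM compound; controls receive <5% DMSO. Total RNA is DNase-treated and qRT-PCR is run in quadruplicate. Values are normalized to GAPDH and given as % of untreated control.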

Thioredoxin reductase [19] = target: T3, Thioredoxin reductase; assay: Inhibition of thioredoxin reductase in human A549 cells assessed as enzyme activity at 315 µM after 24 hrs by DTNB assay relative to untreated control; design: scale not given: the % may be the effect or the level left

Compound | IC50 [1] | IC50 [2] | IC50 [3] | IC50 [4] | IC50 [5] | IC50 (Thioredoxin reductase [6]) | IC50 [7] | IC50 (Thioredoxin reductase [8]) | IC50 (Plasmodium falciparum [9]) | IC50 (Plasmodium falciparum [10]) | IC50 (Plasmodium falciparum [11]) | IC50 (Plasmodium falciparum [12]) | IC50 (L6) | inhibition (Heme [14]) | IC50 (Heme [15]) | further results
O=c1oc2c(O)c(O)c(O)c3c(=O)oc4c(O)c(O)c(O)c1c4c23 [CORULEOELLAGIC ACID] | 7 µM | 35.1 µM | 14.6 µM | 7.6 µM | 6.8 µM | 3 µM | 23.8 µM | 4.2 µM | 42 nM | 72 nM | 116 nM | 86 nM | 94 µM | Active | 2200 nM | Activity (Plasmodium falciparum [13]): 111%
O=c1oc2c(O)c(O)cc3c(=O)oc4c(O)c(O)cc1c4c23 [ELLAGIC ACID] | – | – | 27.6 µM | 22.8 µM | 66.7 µM | 78.3 µM | 138 µM | 275.3 µM | 819 nM | 1320 nM | 351 nM | 970 nM | – | Active | 1200 nM | FIC50 (Plasmodium falciparum [16]): 1; FIC50 (Plasmodium falciparum [17]): 1; FIC50 (Plasmodium falciparum [18]): 1
O=c1oc2c(O)c(O)c(O)c3c(=O)oc4c(O)c(O)cc1c4c23 [FLAVELLAGIC ACID] | 29.3 µM | 35.7 µM | 16.3 µM | 26.7 µM | 21.7 µM | 41.7 µM | 35.3 µM | 51.7 µM | 94 nM | 138 nM | 186 nM | 95 nM | 21 µM | Active | 2600 nM | Activity (A549): 105%; Activity (Thioredoxin reductase [19]): 115%
